Assay [1] concerns KOPTK1. The assay is described as follows: Induction of cell death in human KOPTK1 cells harboring activating Notch1 gene mutations assessed as increase in cleaved PARP protein expression at 2.5 uM incubated for 36 hrs by Western blot analysis. It counts as functional, cell-based. In a few lines:
(§1)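 Western blot of KOPTK1 lysates probed for p27kip, full-length and cleaved PARP, β-actin as loading control.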
(In general: A western blot detects proteins with antibodies after separation by electrophoresis.)

The subject of assay [2] is KOPTK1. Description: Induction of cell death in human KOPTK1 cells harboring activating Notch1 gene mutations assessed as increase in p27kip protein expression at 2.5 uM incubated for 36 hrs by Western blot analysis. It counts as functional, cell-based. In a few lines:
as §1

Assay [3] addresses Neurogenic locus notch homolog protein 1 (Homo sapiens) (UniProt P46531). Description: Inhibition of NOTCH1 signalling in human KOPTK1 cells harboring activating Notch1 gene mutations assessed as reduction in DELTEX1 mRNA expression at 2.5 uM incubated for 36 hrs by RT-PCR analysis. It is filed as cell-based. The method in brief:
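DELTEX1 (DTX1) relative gene expression measured in KOPTK1 cells after 36 h with 2.5 μM compound or DMSO vehicle; three independent experiments in triplicate, mean ± SEM.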

The test system of assay [4] is HaCaT. Description: Antiproliferative activity against immortalized human HaCaT cells assessed as reduction in cell viability at 2.5 uM incubated for 36 hrs by MTS assay. It counts as functional, cell-based. For orientation: Formazan colour is commonly taken as a measure of viable cells.
Assay [5] has as its system Jurkat. Description: Antiproliferative activity against human Jurkat cells assessed as reduction in cell viability at 2.5 uM incubated for 36 hrs by MTS assay. It is filed as functional, cell-based.
Assay [6] has as its system KOPTK1. Description: Antiproliferative activity against human KOPTK1 cells harboring activating Notch1 gene mutations assessed as reduction in cell viability incubated for 36 hrs by MTS assay. It counts as functional, cell-based. The conditions noted are these: KOPTK1, 36 h. The method in brief: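 Dose–response MTS proliferation assay in KOPTK1 cells at 0, 0.5, 1, 2.5, 5, 10, 20 and 50 μM for 36 h; IC50 taken as half-maximal growth-inhibitory concentration; three independent experiments in triplicate, mean ± SD.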

The target of assay [7] is Neurogenic locus notch homolog protein 1 (Homo sapiens) (UniProt P46531). The assay is described as follows: Inhibition of NOTCH1 signalling in human KOPTK1 cells harboring activating Notch1 gene mutations assessed as reduction in N1Val protein expression at 2.5 uM incubated for 36 hrs by Western blot analysis. It counts as cell-based. In a few lines: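 KOPTK1 cells exposed 36 h to 2.5 μM compound or DMSO; endogenous activated Notch1 intracellular domain (N1Val) detected by Western blot with β-actin loading control; relative levels quantified by optical densitometry versus DMSO.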
Sequence of Neurogenic locus notch homolog protein 1 (Homo sapiens) (P46531 whole entry, the tested form may be a part): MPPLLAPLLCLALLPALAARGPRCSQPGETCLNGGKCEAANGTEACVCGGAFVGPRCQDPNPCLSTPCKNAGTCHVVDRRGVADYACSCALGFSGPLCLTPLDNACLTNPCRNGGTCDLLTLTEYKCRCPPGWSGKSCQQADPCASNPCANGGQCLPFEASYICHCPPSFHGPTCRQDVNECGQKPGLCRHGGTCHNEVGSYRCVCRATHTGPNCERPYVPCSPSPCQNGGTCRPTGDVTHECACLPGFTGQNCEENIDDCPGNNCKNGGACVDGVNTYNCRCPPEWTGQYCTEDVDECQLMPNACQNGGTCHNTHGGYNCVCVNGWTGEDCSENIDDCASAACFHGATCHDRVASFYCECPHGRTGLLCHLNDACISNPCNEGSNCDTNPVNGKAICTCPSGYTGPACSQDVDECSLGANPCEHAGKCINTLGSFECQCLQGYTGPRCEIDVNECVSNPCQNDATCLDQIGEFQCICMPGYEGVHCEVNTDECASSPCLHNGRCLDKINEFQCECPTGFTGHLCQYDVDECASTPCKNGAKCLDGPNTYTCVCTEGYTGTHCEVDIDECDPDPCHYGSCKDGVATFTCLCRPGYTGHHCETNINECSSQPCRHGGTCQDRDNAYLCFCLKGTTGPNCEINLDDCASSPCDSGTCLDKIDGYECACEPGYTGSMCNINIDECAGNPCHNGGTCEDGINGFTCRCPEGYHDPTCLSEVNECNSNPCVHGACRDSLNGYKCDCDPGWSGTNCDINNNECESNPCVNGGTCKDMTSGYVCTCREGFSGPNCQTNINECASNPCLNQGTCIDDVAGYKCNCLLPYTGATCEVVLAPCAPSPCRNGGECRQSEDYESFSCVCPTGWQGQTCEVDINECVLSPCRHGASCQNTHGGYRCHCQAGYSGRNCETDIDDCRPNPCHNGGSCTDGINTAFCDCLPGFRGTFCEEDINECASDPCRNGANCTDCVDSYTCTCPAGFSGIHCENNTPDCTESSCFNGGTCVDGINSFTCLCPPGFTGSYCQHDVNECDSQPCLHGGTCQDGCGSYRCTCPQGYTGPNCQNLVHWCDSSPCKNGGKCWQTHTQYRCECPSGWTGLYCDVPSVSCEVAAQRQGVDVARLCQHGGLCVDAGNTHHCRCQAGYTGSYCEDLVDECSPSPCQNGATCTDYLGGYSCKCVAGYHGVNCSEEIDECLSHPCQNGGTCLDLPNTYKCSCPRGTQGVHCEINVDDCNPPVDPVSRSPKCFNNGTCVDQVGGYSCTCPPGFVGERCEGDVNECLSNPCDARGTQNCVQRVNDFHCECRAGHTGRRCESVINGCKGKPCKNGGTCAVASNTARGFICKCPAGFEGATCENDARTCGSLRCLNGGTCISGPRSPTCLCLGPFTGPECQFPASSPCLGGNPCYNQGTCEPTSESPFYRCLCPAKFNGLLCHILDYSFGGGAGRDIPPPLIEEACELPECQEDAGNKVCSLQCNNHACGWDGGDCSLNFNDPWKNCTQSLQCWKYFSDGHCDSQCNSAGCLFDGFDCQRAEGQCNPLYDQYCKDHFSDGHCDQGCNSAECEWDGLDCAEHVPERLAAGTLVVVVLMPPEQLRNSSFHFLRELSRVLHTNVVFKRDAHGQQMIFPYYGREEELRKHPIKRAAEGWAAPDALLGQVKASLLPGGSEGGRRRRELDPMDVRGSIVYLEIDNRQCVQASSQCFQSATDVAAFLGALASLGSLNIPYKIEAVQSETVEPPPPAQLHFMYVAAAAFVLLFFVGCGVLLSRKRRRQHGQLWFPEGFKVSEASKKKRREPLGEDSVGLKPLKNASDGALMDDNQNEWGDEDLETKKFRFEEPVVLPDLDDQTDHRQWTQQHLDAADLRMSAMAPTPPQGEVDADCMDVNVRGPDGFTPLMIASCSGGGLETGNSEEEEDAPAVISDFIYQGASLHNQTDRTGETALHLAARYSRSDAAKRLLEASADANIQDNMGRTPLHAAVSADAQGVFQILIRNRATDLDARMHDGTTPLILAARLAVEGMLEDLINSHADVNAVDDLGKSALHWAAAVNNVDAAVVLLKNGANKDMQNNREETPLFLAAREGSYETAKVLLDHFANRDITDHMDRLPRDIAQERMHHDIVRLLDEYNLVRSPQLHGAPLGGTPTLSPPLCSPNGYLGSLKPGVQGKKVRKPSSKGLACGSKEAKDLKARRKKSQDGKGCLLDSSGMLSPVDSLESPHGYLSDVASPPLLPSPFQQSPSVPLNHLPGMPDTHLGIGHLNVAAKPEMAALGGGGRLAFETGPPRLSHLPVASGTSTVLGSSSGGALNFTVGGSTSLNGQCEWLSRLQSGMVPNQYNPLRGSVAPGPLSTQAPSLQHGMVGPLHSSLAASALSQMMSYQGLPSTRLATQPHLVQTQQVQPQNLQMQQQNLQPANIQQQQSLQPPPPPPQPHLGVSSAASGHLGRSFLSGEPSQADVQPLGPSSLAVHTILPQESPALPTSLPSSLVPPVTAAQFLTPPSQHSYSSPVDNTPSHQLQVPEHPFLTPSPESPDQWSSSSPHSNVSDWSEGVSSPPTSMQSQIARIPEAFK

The test system of assay [8] is KOPTK1. The assay is described as follows: Antiproliferative activity against human KOPTK1 cells harboring activating Notch1 gene mutations assessed as reduction in cell viability at 2.5 uM incubated for 36 hrs by MTS assay. It is filed as functional. The method in brief: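 Single-point MTS viability screen in KOPTK1 T-ALL cells: 2.5 μM compound or DMSO vehicle for 36 h; viability expressed relative to DMSO; 30% viability decrease used as screening threshold; two independent experiments in triplicate, mean ± SEM.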

Active and inactive are the calls of the source. Bounds are passed on as bounds.

One may read the IC50 as the concentration at which inhibition is half-maximal. With `COc1ccc2c(c1)CC(C(=O)c1ccc(OC)cc1OC)CC2` (racemic), the result in assay [1], in assay [4] and in assay [5] was Active. The outcome in assay [2] was inactive. For the same compound, the inhibition entry in assay [3] and in assay [7] was “Active” throughout. Besides, the half-inhibitory concentration (IC50) in assay [6] is 720 nM. In addition, in assay [8], the Activity entry is “>=30%”.

Take `COc1ccc(C(=O)/C=C/c2ccc(O)cc2)c(O)c1`: the inhibition entry in assay [3] and in assay [7] was “Active” in each case. Besides, the half-inhibitory concentration (IC50) in assay [6] stood at 1910 nM. Also, the Activity result in assay [8] is reported as “>=30%”.

Consider `Cc1ccc(C(=O)/C=C/c2ccc(O)cc2)cc1`, for which the result in assay [1] was inactive. For the same compound, the result in assay [2] was Active. The inhibition result in assay [3] and in assay [7] was “Active” throughout. Also, the IC50 in assay [6] came out at 3830 nM. Also, the Activity entry in assay [8] was “>=30%”.

For the compound `COc1ccc2c(c1)CCC(C(=O)c1ccc(OC)cc1OC)C2` (racemic), the result in assay [1], in assay [4] and in assay [5] was Active. Moreover, the outcome in assay [2] was inactive. Moreover, the inhibition entry in assay [3] and in assay [7] was “Active” throughout. The IC50 in assay [6] was 1370 nM. For the same compound, in assay [8], the Activity entry is recorded as “>=30%”.

In the case of `COc1ccc(C(=O)C2CCc3cc(O)ccc3C2)c(O)c1` (racemic), in assay [1], the outcome was inactive. Further, in assay [2], the outcome was Active. The inhibition result in assay [3] and in assay [7] was “Active” each time. Besides, the IC50 in assay [6] amounted to 2460 nM. Besides, the Activity result in assay [8] is “>=30%”.

Regarding `COc1ccc(C(=O)/C=C/c2ccc(O)c(C)c2)c(O)c1`, the outcome in assay [1] and in assay [2] was Active. The inhibition result in assay [3] and in assay [7] was “Active” in each case. In addition, the Activity result in assay [8] is listed as “>=30%”.

For the origin of these results see ChEMBL document CHEMBL4339229, “Chalcones and Chalcone-mimetic Derivatives as Notch Inhibitors in a Model of T-cell Acute Lymphoblastic Leukemia” (ACS Med Chem Lett, 2019).
